These molecules were tested against Neuronal acetylcholine receptor subunit alpha-7 (Rattus norvegicus, UniProt Q05941) (assay: Inhibition of biotinylated alpha-bungarotoxin binding to alpha7 nAChR in rat PC12 cells by FACS analysis).
Format: cell-based, PC-12
In short: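 Rat PC12 cells in binding buffer (PBS, 1.0% FBS, 0.02% sodium azide), 0.1% DMSO; biotinylated α-bungarotoxin 10 nM final, 1 h at room temperature; nonspecific binding defined with 1.5 μM unlabeled toxin. After washing, phycoerythrin-streptavidin 1.0 μg/mL final, 15 min in the dark; read by FACS. Screened at 10 and 1 μM, then eight-point 3-fold dilution IC50; mean of two or more experiments.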

Neuronal acetylcholine receptor subunit alpha-7, sequence (Q05941 whole entry): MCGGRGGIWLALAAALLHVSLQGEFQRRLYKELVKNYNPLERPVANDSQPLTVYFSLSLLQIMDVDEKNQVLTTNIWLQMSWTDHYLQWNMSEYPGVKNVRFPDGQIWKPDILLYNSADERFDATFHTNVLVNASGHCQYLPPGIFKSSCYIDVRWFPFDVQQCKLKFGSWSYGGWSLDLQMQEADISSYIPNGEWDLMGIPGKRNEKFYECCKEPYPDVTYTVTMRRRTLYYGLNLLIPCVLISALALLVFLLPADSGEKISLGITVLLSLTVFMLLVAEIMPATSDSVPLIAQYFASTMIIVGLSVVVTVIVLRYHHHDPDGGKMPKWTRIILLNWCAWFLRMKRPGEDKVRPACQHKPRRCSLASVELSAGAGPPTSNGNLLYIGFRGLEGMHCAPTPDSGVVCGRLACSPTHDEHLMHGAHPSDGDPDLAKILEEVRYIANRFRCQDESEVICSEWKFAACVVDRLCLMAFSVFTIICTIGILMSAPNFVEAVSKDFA

SMILES	IC50 [µM]
Brc1ccc2oc(N3CCNC[C@H]3COc3cccnc3)nc2c1	3.2
c1cncc(OC[C@@H]2CNCCN2c2nc3ncccc3o2)c1	1.58
COc1ccc2nc(N3CCNC[C@H]3COc3cccnc3)sc2c1	5.1
COc1ccc2nc(N3CCNCC3COc3cccnc3)sc2c1 (racemic)	0.079
COc1ccc2nc(N3CCNCC3COc3cccnc3)oc2c1 (racemic)	0.022
COc1ccc2oc(N3CCNCC3COc3cccnc3)nc2c1 (racemic)	0.071
Brc1ccc2oc(N3CCNCC3COc3cccnc3)nc2c1 (racemic)	0.075
c1cncc(OCC2CNCCN2c2nc3ncccc3o2)c1 (racemic)	0.004
c1cncc(OCC2CNCCN2c2nc3ccccc3s2)c1 (racemic)	0.49
COc1ccc2sc(N3CCNCC3COc3cccnc3)nc2c1 (racemic)	0.107
Cc1ccc2nc(N3CCNCC3COc3cccnc3)sc2c1 (racemic)	0.085
Clc1ccc2nc(N3CCNCC3COc3cccnc3)sc2c1 (racemic)	0.153
FC(F)(F)Oc1ccc2nc(N3CCNCC3COc3cccnc3)sc2c1 (racemic)	0.27
FC(F)(F)c1ccc2nc(N3CCNCC3COc3cccnc3)sc2c1 (racemic)	0.338
Fc1ccc2nc(N3CCNCC3COc3cccnc3)sc2c1 (racemic)	0.132
c1cncc(OCC2CNCCN2c2nc3ncccc3s2)c1 (racemic)	0.032
Clc1cnc2nc(N3CCNCC3COc3cccnc3)sc2c1 (racemic)	0.004
O=C(c1ccccc1)N1CCNCC1COc1cccnc1 (racemic)	1.08
O=C(c1ccc(Cl)cc1)N1CCNCC1COc1cccnc1 (racemic)	6.1

SMILES	IC50 [µM]
O=C(Cc1ccccc1)N1CCNCC1COc1cccnc1 (racemic)	0.56
O=C(Cc1ccc(Cl)cc1)N1CCNCC1COc1cccnc1 (racemic)	0.11
O=C(COc1ccccc1)N1CCNCC1COc1cccnc1 (racemic)	2.34
O=C(Nc1ccccc1)N1CCNCC1COc1cccnc1 (racemic)	0.68
O=C(Nc1ccc(Cl)cc1)N1CCNCC1COc1cccnc1 (racemic)	0.07
O=C(Oc1ccccc1)N1CCNCC1COc1cccnc1 (racemic)	0.037
O=C(Oc1ccc(Cl)cc1)N1CCNCC1COc1cccnc1 (racemic)	0.0095
O=C(Nc1cccc(Cl)c1)N1CCNCC1COc1cccnc1 (racemic)	0.21
O=C(Nc1ccc(Cl)c(Cl)c1)N1CCNCC1COc1cccnc1 (racemic)	0.04
Cc1ccc(NC(=O)N2CCNCC2COc2cccnc2)cc1 (racemic)	0.074
O=C(Nc1ccc(C(F)(F)F)cc1)N1CCNCC1COc1cccnc1 (racemic)	0.22
CC(C)c1ccc(NC(=O)N2CCNCC2COc2cccnc2)cc1 (racemic)	0.28
COc1cccc(NC(=O)N2CCNCC2COc2cccnc2)c1 (racemic)	0.34
COc1ccccc1NC(=O)N1CCNCC1COc1cccnc1 (racemic)	0.85
COc1ccc(NC(=O)N2CCNCC2COc2cccnc2)c(OC)c1 (racemic)	0.08
O=C(Nc1ccc(OC(F)(F)F)cc1)N1CCNCC1COc1cccnc1 (racemic)	0.152
O=C(Nc1ccc(Br)cc1)N1CCNCC1COc1cccnc1 (racemic)	0.05
O=C(Nc1ccc(-c2ccccc2)cc1)N1CCNCC1COc1cccnc1 (racemic)	0.013
O=C(Nc1ccc2c(c1)CCO2)N1CCNCC1COc1cccnc1 (racemic)	0.63

— ChEMBL document CHEMBL3259628, “Discovery of novel 2-((pyridin-3-yloxy)methyl)piperazines as α7 nicotinic acetylcholine receptor modulators for the treatment of inflammatory disorders” (J Med Chem, 2014)
